Screening results as filed in PubChem.
RanGTP-Imp inh: inhibitors of RanGTP-importin-beta interaction, primary screen, biochemical, FRET, CFP-Ran, YFP-importin-beta, homogeneous; cell-free CFP-Ran/YFP-importin-beta FRET ratio; Ran GTPase (GTP-bound) - importin-beta complex; inhibition, % (concentration not given with the values); AID 2216, 2009; 1.1% of 300,000 active;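 active = more than half of the replicate wells show a fall in the fluorescence ratio signal beyond about 16%, limit read from the data, passing the limit was not always enough; inconclusive = exactly half of the replicate wells pass the set limit; inactive = fewer than half of replicates pass the limit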;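 also: 0% = DMSO wells and 100% = Ran loaded with GDP instead of GTP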
IMP-1 inhibitor: IMP-1 metallo-beta-lactamase inhibitors, primary screen, biochemical, epi-absorbance readout, Pseudomonas aeruginosa enzyme; metallo-beta-lactamase IMP-1 (Pseudomonas aeruginosa); purified IMP-1, nitrocefin hydrolysis, epi-absorbance fluorescence; inhibition, % at 5.6 µM; 0.45% of 290,000 active; AID 1556, 2009;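 active = inhibition above the mean plus 3 SD of all compounds in the same screening run, cut at about 4.5% in these data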;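 also: 0% = IMP-1 with DMSO and 100% = DMSO wells lacking enzyme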
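Test system: recombinant IMP-1 enzyme, purified / Medium: HEPES buffer pH 7.1 with ZnSO4 and Brij 35 / Doses: single dose, 5.6 µM / Times: 25 °C, 15 min preincubation, 25 min reaction / Detection: Epi-absorbance via hydrolysed-nitrocefin quenching of white-plate fluorescence, 480/530 nm, EDTA stop / Evaluation: percent inhibition from optical density relative to buffer-blank wells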
VIM-2 inhibitor: VIM-2 metallo-beta-lactamase inhibitors, primary screen, biochemical, epi-absorbance readout, Pseudomonas aeruginosa enzyme. purified VIM-2, nitrocefin hydrolysis, epi-absorbance fluorescence. inhibition, % at 5.6 µM. 0.89% of 290,000 active;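 active = inhibition above the mean of all tested compounds plus 3 SD, cutoff set per screening run, cut at about 7.5% in these data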;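 also: red hydrolysis product quenches plate fluorescence so inhibitors raise well fluorescence; 0% = enzyme with DMSO and 100% = DMSO without enzyme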
Runt-SMMHC FRET: inhibitors of RUNX1 Runt–CBFb-SMMHC binding, primary screen, biochemical, FRET, Cerulean-Runt, Venus-CBFb-SMMHC, uHTS. Cerulean-Runt/Venus-CBFb-SMMHC FRET ratio 530/480, 1 h. inhibition, % at 20 µM. 0.74% of 220,000 active. AID 1434, 2008;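 active = mean inhibition across duplicate retests at 20 µM reaching about 50%, limit read from the data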;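 also: 0% = DMSO wells and 100% = wells with excess untagged CBFb-SMMHC; inhibitors lower the FRET ratio by blocking Runt binding to CBFb-SMMHC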
Target sequence (Q01196 whole entry, looked up): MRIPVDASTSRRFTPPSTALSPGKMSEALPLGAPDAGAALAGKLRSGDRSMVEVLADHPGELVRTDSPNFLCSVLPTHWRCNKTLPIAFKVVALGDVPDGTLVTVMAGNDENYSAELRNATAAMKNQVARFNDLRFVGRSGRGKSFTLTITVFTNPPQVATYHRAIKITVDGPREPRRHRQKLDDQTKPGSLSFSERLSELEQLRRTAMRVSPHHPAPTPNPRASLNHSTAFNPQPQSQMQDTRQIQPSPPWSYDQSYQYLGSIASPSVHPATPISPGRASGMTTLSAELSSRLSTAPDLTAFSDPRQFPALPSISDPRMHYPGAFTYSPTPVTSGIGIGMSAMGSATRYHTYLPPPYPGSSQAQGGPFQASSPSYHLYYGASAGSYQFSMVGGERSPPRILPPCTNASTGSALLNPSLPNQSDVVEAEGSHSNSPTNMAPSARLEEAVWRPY
Target sequence (Q13951 whole entry, looked up): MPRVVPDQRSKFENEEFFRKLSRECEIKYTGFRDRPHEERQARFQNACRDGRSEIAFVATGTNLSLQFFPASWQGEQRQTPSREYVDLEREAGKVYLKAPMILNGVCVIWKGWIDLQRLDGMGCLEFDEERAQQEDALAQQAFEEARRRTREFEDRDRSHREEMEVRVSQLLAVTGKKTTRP
Runt-CBFb FRET: inhibitors of RUNX1 Runt–CBFb binding, primary screen, biochemical, FRET, Cerulean-Runt, Venus-CBFb, uHTS; Cerulean-Runt/Venus-CBFb FRET ratio 530/480, 1 h; Runt-related transcription factor 1 (Homo sapiens) + Core-binding factor subunit beta …; inhibition, % at 20 µM; 0.46% of 220,000 active;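 active = inhibition over about 50% at 20 µM in the single-dose screen, limit read from the data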;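 also: 0% = DMSO wells and 100% = excess unlabeled CBFb competitor control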
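Assay system: Cerulean-Runt domain fusion protein, energy donor; Signal: fluorescence energy transfer, 422 nm excitation, 530/480 nm emission; Timing: 1 h compound exposure, room temperature; Control set: unlabeled CBFb; Medium: Tris buffer pH 7.5 with salts and BSA; Compound: single test concentration of 20 µM, 1% DMSO final; Probe or stimulus: Venus-CBFb 100 nM.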
* hit, by the source's call; ? = inconclusive; . = no result shown. Sampled rows, rich in hits. Any-hit rate of the full collection: about 2.6%.

SMILES	RanGTP-Imp inh	IMP-1 inhibitor	VIM-2 inhibitor	Runt-SMMHC FRET	Runt-CBFb FRET
Cc1ccc(-n2c(C)cc(/C=C3\SC(=O)NC3=O)c2C)cc1	4.2	-3.5	-1.5	.	.
COc1cc(/C=C(\C#N)C(=O)NCc2cccs2)ccc1O	4.4	-1.6	-2.9	58.2*	23.0
CCc1nnc(NC(=O)c2sc3nc4c(cc3c2N)CCCCC4)s1	?	-5.6	-5.4	.	44.1
O=C(O)C1=C[C@@H](c2csc3ccccc23)C[C@@H](OCCCCO)O1	7.2	0.4	4.4	-2.4	-1.3
CN(CC(=O)NCc1ccccc1)Cc1cccc(F)c1	-2.3	5.6*	-2.2	.	.
Nc1nc(N2CCOCC2)cc(=O)[nH]1	20.3*	-1.6	-2.9	18.8	5.5
Cc1cc(/C=C2\SC(=S)N(C)C2=O)c(C)n1-c1ccccc1O	43.8*	.	.	.	.
Cc1ccc(C2(C)NC(=O)N(CC(=O)Nc3ccc(Cl)c(S(=O)(=O)N4CCCCC4)c3)C2=O)cc1 (stereo not drawn)	1.3	.	.	.	.
NC(=O)Cn1nc([N+](=O)[O-])nc1Oc1ccccc1F	-2.5	-3.0	-1.3	-0.3	1.1
CCOC(=O)c1cc2c(ccc3ccccc32)oc1=O	?	-2.9	2.3	91.5*	85.3*
COC(=O)CC1COc2ccccc2N1C(=O)c1ccc(Br)cc1 (stereo not drawn)	-2.0	-2.5	-2.1	1.3	0.9
O=CN(/C=C1\Sc2ccccc2C1=O)Cc1ccccc1	?	2.3	2.5	66.8*	37.1
Cc1cc(/C=N/NC(=O)Cn2c3ccccc3c(=O)c3ccccc32)c(C)n1-c1ccc(Cl)cc1	.	-1.3	3.3	.	101.2*
O=C(CCN1C(=O)/C(=C\c2ccccc2F)SC1=S)N1CCCCC1	0.0	1.1	-0.2	.	.
O=c1c(O)cccc2cc(O)c(O)c(O)c12	?	7.7*	5.3	-3.7	23.5
N/C(=N\OC(=O)CSc1ccccc1)c1ccncc1	9.1	-0.4	-0.5	.	.
Cc1ccc(C(C(=O)NC2CCCCC2)N(Cc2ccccc2)C(=O)Cc2c[nH]c3ccccc23)o1 (stereo not drawn)	4.7	-4.0	-3.0	8.0	3.5
O=c1cc(CN2CCc3ccccc32)c2ccc(O)cc2o1	43.2*	-4.2	-2.6	23.6	15.3
Cc1c(C(=O)N2CCCC2)c(S(=O)(=O)Nc2ccccc2)c(C)n1C	-5.4	-3.5	-8.6	.	.
CCN1C(=O)/C(=C/C=C2/CCCN2C)OC1=S	0.9	-2.5	-2.4	125.1*	2.6
CCOc1ccc(C2Nc3ccccc3NC3=C2C(=O)CC(C)(C)C3)cc1OC (stereo not drawn)	-2.1	-1.6	-1.8	.	.
COC(=O)c1ccc(-c2sc3nc(N4CCOCC4)c4c(c3c2N)CCCC4)o1	10.3	-3.3	-1.8	-0.7	6.0
COc1cc(C(=O)NCCOc2cc(C)cc(C)c2)cc(OC)c1OC	3.9	-1.5	-1.6	.	.
O=C(NCc1ccco1)/C(=C/c1ccc(Br)cc1)NC(=O)c1ccco1	23.0*	-3.1	-1.6	.	.
Oc1ccc(/C=N/Nc2nn3cnnc3c3ccccc23)cc1	2.5	-4.2	8.8*	-0.9	2.9
SMILES	RanGTP-Imp inh	IMP-1 inhibitor	VIM-2 inhibitor	Runt-SMMHC FRET	Runt-CBFb FRET
CC(=O)c1ccc(N2CCN(C(=O)c3cccs3)C(C)C2)c(F)c1 (stereo not drawn)	0.7	-5.7	0.5	.	.
COc1cccc(CC(NC(C)=O)C(=O)NC2CCN(S(=O)(=O)c3ccc(NC(C)=O)cc3)CC2)c1 (stereo not drawn)	-2.2	-0.9	-3.6	-1.4	0.4
O=C(c1ccc(COc2ccc(Cl)cc2Cl)o1)N1CCCC1	4.3	-0.5	0.1	.	.
Nc1cccc2c1C(=O)N(C(=O)c1cccc(S(=O)(=O)N3CCCCCC3)c1)C2=O	18.9*	-1.4	-2.5	61.6*	12.4
CC(=O)N1c2ccc(S(=O)(=O)N3CCC(C(=O)NCc4ccc(N(C)C)cc4)CC3)cc2CC1C (stereo not drawn)	66.7*	-0.9	-2.9	.	.
CCCCn1c(N)c(N(CC(C)C)C(=O)C2CCCO2)c(=O)[nH]c1=O (stereo not drawn)	-2.0	.	.	.	.
CCN(C)c1ccc(/C=N\n2nnnc2N)cc1	-1.0	-0.5	-2.5	53.9*	20.6
